Assay results taken from PubChem BioAssay.
Calls of active or inactive are those of the source.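 How the source made its calls, unless noted: active means visual image review flags a hit and inhibition of aggregation exceeds 20%; inconclusive means visual hit but inhibition at or below 20%; inactive means no hit on visual image review.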

Assays:
[1] = inhibitors of TNFa-induced NFkB p65 translocation, primary screen, imaging, HUVEC, MLSMR starter and 10KST1 sets (AID 438;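 active means inhibition above 20% together with a positive visual image hit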;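 further: compound added about 3h40 before a 20 min TNFalpha stimulation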;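 on inhibition: signal is the nuclear over cytoplasmic p65 intensity ratio per well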); conditions: HUVEC TNFa-induced p65 nuclear translocation; cell count: measured here: nuclei count (cytotoxicity indicator), at 2.08 µM; inhibition: at 2 µM, stronger effect = higher value, 0% TNFa-plus-vehicle, 100% no-TNFa wells
[2] = reduction of polyQ htt aggregates in cells – imaging, exon1htt(103Q)mCFP cells, high-content imaging, primary screen (AID 483); conditions: exon1htt(103Q)mCFP cell line, aggregate imaging, at 2 µM; inhibition of aggregation: stronger effect = higher value; nuclei count: measured here: cell count, toxicity;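 further: compound exposure lasted 3 days before fixation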;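 on nuclei count: percent of the per-plate median nuclei count of sample wells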
[3] = endothelial E-selectin expression blockers – imaging, HUVEC, immunofluorescence, MLSMR starter and 10KST1 sets, primary screen (AID 487;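 active means visually confirmed hit in the image check and inhibition above 20%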;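 on inhibition: signal is fraction of cell area covered by stained E-selectin grains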;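 on nuclei count: 100% = median nuclei count of all wells on the same plate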); conditions: HUVEC TNFalpha-induced E-selectin immunofluorescence imaging, at 2 µM; inhibition: stronger effect = higher value; nuclei count: measured here: cell number, toxicity
[4] = molecular target: Voltage-gated potassium channel subunit beta-2 (Rattus norvegicus) (UniProt P62483); experiment: inhibitors of rat Kvbeta2 reductase activity – biochemical, NADPH fluorescence, primary screen (AID 622;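 active means fluorescence slope higher than the sample average by over 3 SD, cut at about -0.22 in these data, passing the limit was not always enough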;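 further: slope of raw intensity against log time taken from 70 to 1610 s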); conditions: recombinant KvBeta, 4-cyanobenzaldehyde reduction, at 10 µM, stronger effect = higher value
Chain of Voltage-gated potassium channel subunit beta-2 (Rattus norvegicus) (P62483 whole entry, looked up): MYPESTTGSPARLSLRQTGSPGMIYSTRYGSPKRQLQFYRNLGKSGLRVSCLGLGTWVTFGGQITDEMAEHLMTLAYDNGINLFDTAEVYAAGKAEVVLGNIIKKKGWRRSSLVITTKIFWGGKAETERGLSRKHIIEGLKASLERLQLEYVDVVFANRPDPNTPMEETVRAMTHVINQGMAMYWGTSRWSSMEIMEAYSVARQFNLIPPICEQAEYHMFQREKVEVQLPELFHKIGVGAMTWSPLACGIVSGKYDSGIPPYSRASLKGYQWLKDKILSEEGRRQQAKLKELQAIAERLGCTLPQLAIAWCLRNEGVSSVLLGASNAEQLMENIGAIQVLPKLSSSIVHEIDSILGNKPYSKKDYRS

[5] = molecular target: Voltage-gated potassium channel subunit beta-2 (Rattus norvegicus) (UniProt P62483); experiment: enhancers of rat Kvbeta2 NADPH turnover – biochemical, NADPH fluorescence, primary screen (AID 623;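 active means NADPH fluorescence slope more negative than the mean of all samples by about 3 SD, 99.7% confidence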;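 further: fluorescence intensity change per second fitted from 20 to 320 s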); conditions: Recombinant KvBeta, NADPH fluorescence decrease slope, 10 min; at 10 µM; stronger effect = lower value
[6] = molecular target: Muscarinic acetylcholine receptor M4 (Homo sapiens) (UniProt P08173); experiment: M4-linked GIRK flux change, two-sided – cell-based, HEK293 M4/GIRK, thallium flux, BTC-AM, M4 allosteric agonist project, primary screen (AID 625;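 active means fluorescence slope after compound addition differing from the mean of all tested samples at 99.7% confidence, mostly higher but some lower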;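 further: thallium influx through GIRK channels coupled to M4 in HEK293 cells with BTC-AM dye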); conditions: at 10 µM, actives lie on both sides
Chain of Muscarinic acetylcholine receptor M4 (Homo sapiens) (P08173 whole entry, looked up): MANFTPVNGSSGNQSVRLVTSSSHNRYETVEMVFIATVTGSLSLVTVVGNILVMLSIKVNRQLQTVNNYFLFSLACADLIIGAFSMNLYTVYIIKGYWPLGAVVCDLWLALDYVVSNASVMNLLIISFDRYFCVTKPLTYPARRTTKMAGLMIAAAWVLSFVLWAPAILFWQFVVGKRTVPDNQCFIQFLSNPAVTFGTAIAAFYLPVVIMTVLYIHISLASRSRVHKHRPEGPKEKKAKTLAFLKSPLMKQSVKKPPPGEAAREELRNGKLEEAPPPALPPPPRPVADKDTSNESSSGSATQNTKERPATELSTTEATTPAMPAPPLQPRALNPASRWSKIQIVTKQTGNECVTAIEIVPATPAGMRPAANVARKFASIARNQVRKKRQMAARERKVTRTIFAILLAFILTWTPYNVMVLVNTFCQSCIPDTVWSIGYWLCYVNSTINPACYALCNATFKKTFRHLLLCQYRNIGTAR
Outline: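 assay system = HEK293 cells with M4 receptor and GIRK channels | medium = pH 7.3 thallium assay buffer | doses = 10 µM final, single point | timing = cells overnight at 37 °C, BTC-AM loading 1 h, reads 2 min total | signal = BTC-AM fluorescence, 1 Hz kinetic reads | read-out = post-addition slope, 15–24 s, of baseline-normalized fluorescence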

[7] = blockers of RIG-like receptor reporter activation – cell-based, Sendai virus stimulus, luciferase, 10K MLSCN set, TLR/RLR signaling modifier project, primary screen (AID 602276;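 active means inhibition at or above 50% at 10 µM; inactive means inhibition below 50%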;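 further: firefly luciferase from ISG56 promoter only with Renilla not read in this screen; 0% = Sendai virus plus DMSO and 100% = medium plus DMSO without virus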); conditions: HEK293 RL24 IRF3 luciferase reporter, at 10 µM, stronger effect = higher value
[8] = TLR3 IRF3 reporter activation blockers – cell-based, poly I:C stimulus, luciferase, 10K MLSCN set, primary screen (AID 602277;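 active means inhibition of the reporter signal at or above 50%; inactive means inhibition below 50%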); conditions: HEK293-TLR3 RL24 IRF3 luciferase reporter, at 10 µM, stronger effect = higher value
[9] = molecular target: Alpha-2C adrenergic receptor (Homo sapiens) (UniProt P18825); experiment: compounds altering alpha2C-coupled GIRK flux – cell-based, HEK293 alpha2C/GIRK1/2, thallium flux, primary screen (AID 624;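 active means fluorescence slope after compound addition differing from the mean of all screened samples at 99.7% confidence, in either direction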;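 further: slope of fluorescence ratio to pre-addition baseline per second over 15 to 24 s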); conditions: thallium flux BTC fluorescence, at 10 µM, actives lie on both sides
Chain of Alpha-2C adrenergic receptor (Homo sapiens) (P18825 whole entry, looked up): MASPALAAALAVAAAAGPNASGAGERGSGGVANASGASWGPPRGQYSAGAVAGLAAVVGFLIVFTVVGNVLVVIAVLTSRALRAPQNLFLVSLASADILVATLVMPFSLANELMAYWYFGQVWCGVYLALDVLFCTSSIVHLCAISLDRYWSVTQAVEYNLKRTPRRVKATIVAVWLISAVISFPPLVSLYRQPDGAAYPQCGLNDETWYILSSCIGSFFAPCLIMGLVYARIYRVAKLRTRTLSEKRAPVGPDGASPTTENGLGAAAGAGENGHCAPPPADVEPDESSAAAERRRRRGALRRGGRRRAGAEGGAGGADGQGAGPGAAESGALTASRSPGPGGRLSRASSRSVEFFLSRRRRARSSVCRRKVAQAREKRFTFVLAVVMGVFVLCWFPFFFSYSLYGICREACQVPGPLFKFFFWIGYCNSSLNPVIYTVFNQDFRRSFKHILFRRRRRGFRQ

[10] = inhibitors of larval lipid processing in zebrafish, primary screen, whole organism, PED6 fluorescence, gall bladder and intestine (AID 686;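 active means a full or partial loss of lipid-probe fluorescence in the fish gall bladder, intestine or both, judged by eye; inactive means no fluorescence loss, or compound toxic to the fish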;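 further: larvae 5 to 7 days old with five fish per well; signal comes from phospholipase A2 cleavage of quenched PED6 carried via bile; overnight exposure to compound and PED6 before scoring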); conditions: Zebrafish larvae PED6 lipid processing, fluorescence scoring; screened at 20 µM (by protocol)
Outline: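 Also added: quenched phospholipase substrate PED6, 100 nM final, ingested by larvae; System: zebrafish larvae, 5-7 d; Quantity: 5 larvae per well; Compound: 20 µM single dose; Schedule: overnight compound and PED6 incubation; Read-out: visual per-well fluorescence inhibition score; Measured by: By-eye fluorescence microscopy; Medium: E3.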

Compound	cell count [1]	inhibition [1]	inhibition of aggregation [2]	nuclei count [2] [%]	inhibition [3]	nuclei count [3] [%]	fluorescence slope [4]	NADPH fluorescence slope [5]	fluorescence slope [6]	inhibition [7]	inhibition [8]	slope [9]	outcome [10]
O=C(Cc1c[nH]c2ccccc12)N1CCc2ccccc21	236	2.1% (inactive)	6.4% (inactive)	90	-28.8% (inactive)	93.8	-0.582 (inactive)	-1e-05 (inactive)	0.00443 (inactive)	-4.15% (inactive)	-44.5% (inactive)		
CC1(C)NC(=O)N(CC(O)CN(Cc2ccccc2)Cc2ccccc2)C1=O (stereo not drawn)	606	9.2% (inactive)	14% (inactive)	84.4	-13% (inactive)	113	-0.299 (inactive)	-4e-05 (inactive)	0.00564 (inactive)	9.57% (inactive)	21.2% (inactive)		
O=C(Nc1ccc2c(c1)OCO2)c1nn(-c2ccccc2)c(=O)c2ccccc12	417	7.1% (inactive)	-7.3% (inactive)	93.9		150	-0.621 (inactive)	2e-05 (inactive)		13.5% (inactive)	11.4% (inactive)	0.00664 (inactive)	
CN(C)c1nc(Nc2ccc(Cl)cc2)nc(OCC#N)n1	387	-23% (inactive)	-6.1% (inactive)	78.6	-109% (inactive)	128	-0.574 (inactive)	1.7e-05 (inactive)	0.00241 (inactive)	24.2% (inactive)	37.1% (inactive)		
O=C(CS(=O)(=O)c1cn(Cc2ccc(F)cc2)c2ccccc12)N1CCCCC1	474	-0.2% (inactive)	-5% (inactive)	116	16.9% (inactive)	110	-0.303 (inactive)	-6.4e-05 (inactive)	0.00645 (inactive)	3.28% (inactive)	11.2% (inactive)		
Cc1cc(S(=O)(=O)N2CCN(c3ncccn3)CC2)ccc1-n1cnnn1	402	7.9% (inactive)	-13.8% (inactive)	101		149	-0.393 (inactive)	-1e-05 (inactive)		-6.32% (inactive)	0.356% (inactive)	0.00528 (inactive)	inactive
CCc1cc(C)cc(OCCNC(=O)c2ncn[nH]2)c1	473	3% (inactive)	3.2% (inactive)	93.5	31.1% (inactive)	88.4	-0.592 (inactive)	-1.9e-06 (inactive)	0.00585 (inactive)	12% (inactive)	18.1% (inactive)		
O=S(=O)(NCc1ccco1)c1cccc2cccnc12	336	0% (inactive)	-18.3% (inactive)	111	-65.9% (inactive)	103	-0.551 (inactive)	-1.2e-05 (inactive)	0.00492 (inactive)	13.3% (inactive)	13% (inactive)		
Cc1cccc(NC(=O)CN(C)S(=O)(=O)c2ccccc2)n1	536	-17.1% (inactive)	2.2% (inactive)	123	-24.3% (inactive)	116	-0.44 (inactive)	-7.5e-05 (inactive)	0.00526 (inactive)	15% (inactive)	15.7% (inactive)		
